Assay results from ChEMBL document CHEMBL1146380, “Synthesis, antimicrobial activity, and QSAR studies of furan-3-carboxamides” (2007).
Calls of active or inactive are those of the source.

Columns and labels:
Staphylococcus aureus = experiment: Antimicrobial activity against Staphylococcus aureus ATCC 25923 by broth microdilution method; assay type: functional; conditions: for MBC: read-out: MFC
In short: (§1)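 Bacteria grown overnight on Mueller–Hinton agar. Colonies were suspended in saline to McFarland turbidity (about 10^8 cfu/mL), diluted 1:100 in saline, then 1:20 in Mueller–Hinton broth, giving 5 · 10^4 cfu/mL per well. DMSO-dissolved compound was tested in twofold dilutions from 320 to 1.25 at 35 °C for 24 h. MIC was the lowest concentration with no visible turbidity (M7-A4). Bactericidal concentration was read by subculturing clear wells on Mueller–Hinton agar.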

Nakaseomyces glabratus = experiment: Antimicrobial activity against Candida glabrata […] by broth microdilution method; assay type: functional
In short: (§2)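 Yeasts grown on potato dextrose agar. Inoculum was standardized by McFarland turbidity as for bacteria, into RPMI 1640 broth (M27-A2). DMSO-dissolved compound was tested in twofold dilutions from 320 to 1.25 at 35 °C for 24 h, in duplicate. MIC was the lowest concentration completely inhibiting visible growth. Fungicidal concentration was read by subculturing 20 µL from clear wells on Sabouraud dextrose agar at 35 °C.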

[1] = test system: Cryptococcus deneoformans; experiment: Antimicrobial activity against Cryptococcus neoformans var.neoformans serotype D ATCC 28952 by broth microdilution method; assay type: functional
In short: (§3)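 Organism grown on potato dextrose agar, with turbidity-standardized inoculum in RPMI 1640 broth (M27-A2). DMSO-dissolved compound was tested in twofold dilutions from 320 to 1.25 at 35 °C, incubated up to 72 h, in duplicate. MIC was the lowest concentration with no visible growth. Cidal concentration was read by subculturing 20 µL from clear wells on Sabouraud dextrose agar, incubated for the same period.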

Candida albicans = experiment: Antimicrobial activity against Candida albicans ATCC 44373 by broth microdilution method; assay type: functional; in short: as §2
Saccharomyces cerevisiae = experiment: Antimicrobial activity against Saccharomyces cerevisiae ATCC 2601 by broth microdilution method; assay type: functional; in short: as §3
Rhizopus arrhizus = experiment: Antimicrobial activity against Rhizopus oryzae isolate by broth microdilution method; assay type: functional
Escherichia coli = experiment: Antimicrobial activity against Escherichia coli ATCC 25922 by broth microdilution method; assay type: functional; in short: as §1
Prototheca zopfii = experiment: Antimicrobial activity against Prototheca zopfii by broth microdilution method; assay type: functional; in short: as §3
Pseudomonas aeruginosa = experiment: Antimicrobial activity against Pseudomonas aeruginosa ATCC 27853 by broth microdilution method; assay type: functional; in short: as §1
Aspergillus fumigatus = experiment: Antimicrobial activity against Aspergillus fumigatus isolate by broth microdilution method; assay type: functional
Sporothrix schenckii = experiment: Antimicrobial activity against Sporothrix schenckii ATCC 1146 by broth microdilution method; assay type: functional
Aspergillus niger = experiment: Antimicrobial activity against Aspergillus niger isolate by broth microdilution method; assay type: functional
Aspergillus terreus = experiment: Antimicrobial activity against Aspergillus terreus isolate by broth microdilution method; assay type: functional
Candida dubliniensis = experiment: Antimicrobial activity against Candida dubliniensis CBS 7987 by broth microdilution method; assay type: functional; in short: as §2
Fusarium solani = experiment: Antimicrobial activity against Fusarium solani isolate by broth microdilution method; assay type: functional
[2] = test system: Salmonella enterica subsp. enterica serovar Setubal; experiment: (§4) Antimicrobial activity against Salmonella setubal ATCC 19196 by broth microdilution method; assay type: functional; in short: as §1
[3] = as §4; assay type: functional, Salmonella enterica subsp. enterica serovar Setubal; conditions: Salmonella enterica; in short: as §1
Aspergillus flavus = experiment: Antimicrobial activity against Aspergillus flavus isolate by broth microdilution method; assay type: functional
Klebsiella pneumoniae = experiment: Antimicrobial activity against Klebsiella pneumoniae ATCC 1003 by broth microdilution method; assay type: functional; in short: as §1
Scedosporium boydii = experiment: Antimicrobial activity against Pseudallescheria boydii isolate by broth microdilution method; assay type: functional

CN(C)C(=O)c1ccoc1
inactive: Activity (Staphylococcus aureus) | Activity (Nakaseomyces glabratus) | Activity [1] | Activity (Candida albicans) | MIC (Saccharomyces cerevisiae) | Activity (Escherichia coli) | Activity (Prototheca zopfii) | Activity (Pseudomonas aeruginosa) | Activity (Aspergillus fumigatus) | Activity (Aspergillus niger) | Activity (Aspergillus terreus) | Activity (Candida dubliniensis) | Activity (Fusarium solani) | Activity [2] | Activity (Aspergillus flavus) | Activity (Klebsiella pneumoniae)
160 µg/mL: MIC (Sporothrix schenckii) | MIC (Scedosporium boydii)
320 µg/mL: MIC (Staphylococcus aureus) | MIC [1] | MFC (Rhizopus arrhizus) | MIC (Rhizopus arrhizus) | MIC (Prototheca zopfii) | MIC (Pseudomonas aeruginosa) | MFC (Sporothrix schenckii) | MIC (Aspergillus niger) | MIC [3] | MIC (Klebsiella pneumoniae) | MFC (Scedosporium boydii)

O=C(NCc1ccncc1)c1ccoc1
80 µg/mL: MIC (Staphylococcus aureus)
320 µg/mL: MBC (Staphylococcus aureus) | MFC [1] | MIC [1] | MFC (Rhizopus arrhizus) | MIC (Rhizopus arrhizus) | MIC (Escherichia coli) | MIC (Pseudomonas aeruginosa) | MIC (Aspergillus fumigatus) | MFC (Sporothrix schenckii) | MIC (Sporothrix schenckii) | MFC (Aspergillus niger) | MIC (Aspergillus niger) | MFC (Aspergillus terreus) | MIC (Aspergillus terreus) | MFC (Candida dubliniensis) | MIC (Candida dubliniensis) | MIC (Fusarium solani) | MIC [3] | MIC (Klebsiella pneumoniae) | MFC (Scedosporium boydii) | MIC (Scedosporium boydii)
inactive: Activity (Nakaseomyces glabratus) | Activity (Candida albicans) | Activity (Saccharomyces cerevisiae) | Activity (Escherichia coli) | Activity (Pseudomonas aeruginosa) | Activity (Aspergillus fumigatus) | Activity (Fusarium solani) | Activity [2] | Activity (Aspergillus flavus) | Activity (Klebsiella pneumoniae)
160 µg/mL: MFC (Prototheca zopfii) | MIC (Prototheca zopfii)

O=C(NNc1c(F)c(F)c(F)c(F)c1F)c1ccoc1
inactive: Activity (Staphylococcus aureus) | Activity (Nakaseomyces glabratus) | Activity (Saccharomyces cerevisiae) | Activity (Escherichia coli) | Activity (Pseudomonas aeruginosa) | Activity (Aspergillus fumigatus) | Activity [2] | Activity (Aspergillus flavus) | Activity (Klebsiella pneumoniae) | Activity (Scedosporium boydii)
80 µg/mL: MIC (Prototheca zopfii) | MFC (Fusarium solani) | MIC (Fusarium solani)
320 µg/mL: MIC (Staphylococcus aureus) | MIC (Nakaseomyces glabratus) | MFC [1] | MIC [1] | MFC (Candida albicans) | MIC (Candida albicans) | MFC (Rhizopus arrhizus) | MIC (Rhizopus arrhizus) | MIC (Escherichia coli) | MFC (Prototheca zopfii) | MIC (Pseudomonas aeruginosa) | MFC (Sporothrix schenckii) | MIC (Sporothrix schenckii) | MFC (Aspergillus niger) | MIC (Aspergillus niger) | MFC (Aspergillus terreus) | MIC (Aspergillus terreus) | MFC (Candida dubliniensis) | MIC [3] | MIC (Klebsiella pneumoniae)
160 µg/mL: MIC (Candida dubliniensis)

O=C(NCCCO)c1ccoc1
160 µg/mL: MIC (Staphylococcus aureus) | MFC (Nakaseomyces glabratus) | MIC (Nakaseomyces glabratus) | MFC (Candida albicans) | MFC (Prototheca zopfii) | MIC (Prototheca zopfii) | MBC (Pseudomonas aeruginosa) | MIC (Pseudomonas aeruginosa) | MFC (Candida dubliniensis) | MIC (Candida dubliniensis)
inactive: Activity (Saccharomyces cerevisiae) | Activity (Escherichia coli) | Activity (Aspergillus fumigatus) | Activity (Aspergillus niger) | Activity [2] | Activity (Aspergillus flavus) | Activity (Klebsiella pneumoniae)
320 µg/mL: MBC (Staphylococcus aureus) | MIC (Saccharomyces cerevisiae) | MFC (Rhizopus arrhizus) | MIC (Rhizopus arrhizus) | MIC (Aspergillus fumigatus) | MFC (Sporothrix schenckii) | MIC (Sporothrix schenckii) | MIC (Aspergillus niger) | MFC (Aspergillus terreus) | MIC (Aspergillus terreus) | MFC (Fusarium solani) | MIC (Fusarium solani) | MIC (Klebsiella pneumoniae) | MFC (Scedosporium boydii) | MIC (Scedosporium boydii)
40 µg/mL: MIC [1]
80 µg/mL: MFC [1] | MIC (Candida albicans)

O=C(Nc1ccccc1O)c1ccoc1
5 µg/mL: MIC [1]
160 µg/mL: MFC (Nakaseomyces glabratus) | MIC (Nakaseomyces glabratus) | MIC (Candida albicans) | MFC (Saccharomyces cerevisiae) | MIC (Saccharomyces cerevisiae) | MIC (Escherichia coli) | MBC (Pseudomonas aeruginosa) | MIC (Aspergillus fumigatus) | MFC (Candida dubliniensis) | MIC [3] | MFC (Scedosporium boydii) | MIC (Scedosporium boydii)
80 µg/mL: MFC (Prototheca zopfii) | MIC (Candida dubliniensis)
40 µg/mL: MIC (Prototheca zopfii)
10 µg/mL: MIC (Pseudomonas aeruginosa)
inactive: Activity (Aspergillus terreus) | Activity (Fusarium solani) | Activity (Aspergillus flavus)
320 µg/mL: MBC (Staphylococcus aureus) | MFC (Candida albicans) | MFC (Rhizopus arrhizus) | MIC (Rhizopus arrhizus) | MBC (Escherichia coli) | MFC (Aspergillus fumigatus) | MFC (Sporothrix schenckii) | MIC (Sporothrix schenckii) | MFC (Aspergillus niger) | MIC (Aspergillus niger) | MIC (Aspergillus terreus) | MIC (Fusarium solani) | MBC [3] | MIC (Aspergillus flavus) | MBC (Klebsiella pneumoniae; read-out: MFC)
20 µg/mL: MIC (Staphylococcus aureus) | MFC [1] | MIC (Klebsiella pneumoniae)
